High-throughput results (PubChem)
Insulin prom inh = TRM-6 insulin promoter activity inhibition. TRM-6 cells (human fetal islet line), insulin promoter-eGFP reporter, imaging; reporter expression induced with tamoxifen. inhibition, % at 2 µM. 130,000 tested, 0.9% active. AID 1273;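 active = inhibition above the mean plus 3 SD, with well images judged a real hit on visual review, cut at about 60% in these data, passing the limit was not always enough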
RAM network inh = inhibitors of the yeast RAM network | inhibition, % at 50 µM | AID 868 | 190,000 tested, 1.8% active | S. cerevisiae dse1pr::URA3 reporter, 5-FOA growth OD615, 2 d; analog-sensitive cbk1-as2 kinase mutant strain;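 active = inhibition above a set limit, 3 SD over mean compound inhibition, cut at about 8.4% in these data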;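 note: 0% = DMSO-only wells with no growth and 100% = 10 µM 1-NA-PP1 full growth; inhibition rescues growth on 5-FOA so higher OD means more RAM inhibition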
Yeast life ext = extends the lifespan of yeast | S. cerevisiae growth with nicotinamide, OD615; deaD strain in restrictive glucose medium | inhibition of the nicotinamide effect, % at 10 µM | 130,000 tested, 0.68% active | AID 775;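 active = inhibition above a set limit, placed 3 SD over the median of all compounds, cut at about 26% in these data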;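 note: 0% = nicotinamide-treated wells and 100% = cells grown without nicotinamide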
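Material: Modified budding yeast, DeaD strain | Medium: Restrictive glucose medium | Probe or stimulus: 1.5 mM nicotinamide | Dosing: Single dose 10 µM compound, 0.25% DMSO | Times: 48 h at 30 °C | Technique: OD615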
BB579 growth dn = chemicals that inhibit yeast BB579 growth in restrictive medium (lifespan-shortening candidates) | S. cerevisiae BB579 growth, OD615, 48 h | inhibition, % at 10 µM | 140,000 tested, 0.51% active | AID 804;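 active = inhibition above a set limit, 3 SD over the mean compound inhibition, cut at about 44% in these data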
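Assay system – yeast BB579 (DeaD) · Dosing – single compound dose of 10 µM, 0.25% DMSO final · Detection – OD615 turbidity measurement · Buffer or medium – CSMM-D restrictive synthetic medium containing dextrose (glucose) · Benchmarks – positive control amphotericin B 10 µg/mL · Incubation – 48 h exposure, 30 °C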
Efa HMGR inh = E. faecalis class II HMG-CoA reductase inhibition | purified E. faecalis HMGR, NADPH absorbance 340 nm kinetic | inhibition, % at 10 µM | 190,000 tested, 0.41% active | AID 1066;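 active = inhibition above a set limit, the median over all tested compounds plus 3 SD, cut at about 9.5% in these data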;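 note: enzyme runs in reverse so mevalonate oxidation gives rising NADPH absorbance; 0% = complete reaction with DMSO and 100% = background rate lacking mevalonate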
Starred values were filed as active, the others as inactive; u = inconclusive; x = no result given; ! = a repeat was not active. Most compounds without a hit are left out; they make up all but 3.7% or so of the library.

SMILES	Insulin prom inh	RAM network inh	Yeast life ext	BB579 growth dn	Efa HMGR inh
Cc1ccc(-c2ccc(C)c(N)c2C)c(C)c1N	x	1	x	x	3
Nc1nc(N)nc(COc2ccccc2)n1	8	2	x	x	-1
CCOC(=O)c1c(-c2cccs2)csc1NC(=O)C(C)(C)C	-23	8.6*	-11	-23	1
Cc1ccc(N=Nc2ccc(O)c3ncccc23)cc1C	-279	2	x	x	0
CCN1CCN(C(=O)C(N)Cc2ccccc2)CC1 (stereo not given)	x	3	x	x	-11
Cc1ccc2[nH]c3c(c2c1)CC/C(=C/c1ccccc1)C3=O	-32	4	81*	-86	-1
O=C(Nc1ccccc1)Nc1ccc(C(=O)N2CCCC2)cc1	x	1	x	x	9.6*
O=C(Nc1ccc(F)cc1)C1CC(=O)n2ncnc2N1 (stereo not given)	-9	2	x	x	-3
CCOC(=O)c1c(NC(=O)Cn2nc(C(F)F)cc2C(F)F)sc(C)c1C	-46	9.6*	-6	-23	-4
COc1ccc(/C=C/c2cc(=O)c3cc(Cl)ccc3o2)cc1	-15	10*	0	-43	1
CC(=O)Nc1ccc(S(=O)(=O)Nc2nccc(/C=C/c3ccc(Cl)cc3)n2)cc1	u	6	2	-37	3
Cc1ccc(NC(=O)CSc2nc(NS(=O)(=O)c3ccccc3)cc(=O)[nH]2)cc1	-19	2	-7	-36	0
CCCCCCN1CC(C(=O)OCC)C(=O)C1=O (stereo not given)	x	-1	50*	-4	-6
CCc1cccc(C)c1NC(=S)N(CCCN1CCOCC1)Cc1cccnc1	x	3	x	x	1
CC(/C=N\Nc1nnc2c(n1)[nH]c1c(C)cccc12)=C\c1ccco1	4	1	-11	-77	13*
O=C(Cn1cnc2c(oc3ccccc32)c1=O)NCc1ccccc1	x	3	-1	8	-4
CC(=O)Oc1ccc(N(C(C)=O)S(=O)(=O)c2ccc(C)c([N+](=O)[O-])c2)cc1	-41	4	45	-12	-6
CC(C)N1C/C(=C/c2cccnc2)C(=O)/C(=C/c2cccnc2)C1	-58	2	41*	-56	-1
COc1cccc(OCCNc2cc(Cl)ccc2[N+](=O)[O-])c1	78*	6	-4	-9	-5
CCNS(=O)(=O)c1ccc(CCC(=O)Nc2cc(Cl)ccc2Oc2ccccc2)cc1	x	11*	-14	-32	-1
CC(C)NC(=O)C(=O)NCCCN1CCOCC1	21	1	x	x	-3
CC(C)COC(=O)Cn1cnc2ccc(Br)cc2c1=O	x	-1	27*	-14	2
Cc1ccc(NC(=O)N2CCCC2C(=O)Nc2ccc(-n3cnnn3)c(C)c2)cc1 (stereo not given)	26	0	x	-36	9.7*
Cc1cccc(-n2c(=S)[nH]c3sc4c(c3c2=O)CCc2ccccc2-4)c1	25	6	x	x	-1
COc1cccc(CC(NC(C)=O)C(=O)NC2CCN(S(=O)(=O)c3ccc(NC(C)=O)cc3)CC2)c1 (stereo not given)	x	-1	x	x	4
SMILES	Insulin prom inh	RAM network inh	Yeast life ext	BB579 growth dn	Efa HMGR inh
O=C(Cn1cnc2c(oc3ccccc32)c1=O)NCc1ccco1	82*	1	-5	-58	-3
COc1ccc(-c2[nH]ncc2C=O)cc1	60*	1	-2	-11	-2
Cc1ccc2nc(NC(=O)CN(C)S(=O)(=O)c3ccc(Br)s3)sc2c1	66*	3	-2	-35	-1
CCOC(=O)c1cnc(-n2nc(C)cc2C)nc1NCCc1ccccc1	-7	-2	-15	52*	-6
CCOc1ccccc1NC1=C(Cl)C(=O)N(Cc2ccccc2)C1=O	8	11*	-5	-17	-4
Cc1ccc(-n2ncc3c(=O)[nH]c(SCC(=O)N4CCN(c5ccccc5)CC4)nc32)cc1	50	7	x	-48	2
CCN(CC)S(=O)(=O)c1cc(NS(=O)(=O)c2cccc(Cl)c2)ccc1C	-74	8	12	-28	-3
O=C(O)CN1CCc2ccccc2C1	x	2	x	x	-2
COc1cc(OC)c(NC(=O)c2ccoc2C)cc1Cl	71*	1	-15	-17	-4
Cc1ncc([N+](=O)[O-])n1CC(C)O (stereo not given)	38	1	-11	-49	16*!
CN(C)c1ccc(NC(=O)c2ccc(Cn3cc([N+](=O)[O-])cn3)cc2)cc1	50	2	x	x	-1
CS(=O)(=O)N1N=C(c2ccco2)CC1c1ccc(Cl)cc1Cl (stereo not given)	x	-1	x	x	-1
CCc1ccc(N/C(SCc2ccccc2C)=C(/C#N)C(=O)NCc2ccco2)cc1	14	11*	-20	-39	-4
COc1cc2ccccc2cc1C(=O)NC(=S)Nc1cccc(C(=O)O)c1	x	8.9*	x	x	-1
CN1C/C(=C/c2cccnc2)C(=O)/C(=C/c2cccnc2)C1	-68	0	51*	-14	-4
O=C(COC(=O)COc1ccccc1)NC1CCCc2ccccc21 (stereo not given)	x	1	-2	-22	-5
C=CCN1C(=O)S/C(=C\c2ccc(N3CCOCC3)cc2C)C1=O	11	8.6*	-5	-25	-7
COc1ccccc1NS(=O)(=O)c1ccc(Cl)c(NC(=O)c2sc3cc(Cl)ccc3c2Cl)c1	x	9.0*	x	x	-4
O=C(CSc1nnc(-c2ccccc2Cl)o1)Nc1ccccn1	x	6	x	x	-5
COCCNCC(=O)Nc1ccc(OC(F)(F)F)cc1	42	0	x	x	6
O=C(Nc1cc(Sc2ccccn2)cc([N+](=O)[O-])c1)c1ccc(Cl)cc1	-8	1	-10	-35	-6
COc1nccnc1NS(=O)(=O)c1ccc(NC(=S)NC(=O)c2ccc(F)c(F)c2)cc1	39	3	10	-46	-5
COc1ccccc1/C=c1\sc2nc(-c3cccs3)nn2c1=O	18	x	x	x	x
COc1ccc(N(CC(=O)Nc2cc(C)cc(C)c2)S(=O)(=O)c2ccccc2[N+](=O)[O-])c(OC)c1	x	4	x	x	9.9*
Cc1ccc(-c2nc(CSc3nc4ccccc4c(=O)n3CCO)cs2)cc1	30	5	-5	7	-4
SMILES	Insulin prom inh	RAM network inh	Yeast life ext	BB579 growth dn	Efa HMGR inh
CCCC[C@H](CN(N=O)[C@@H](Cc1ccccc1)CN(C)N=O)N(CCc1ccccc1)N=O	x	8.9*	x	x	2
CCOC(=O)c1nnn(-c2nonc2-n2cccc2)c1CN1CCC(C)CC1	-30	0	-12	-57	5
COc1ccc(/C=C2\CC/C(=C\c3ccc(OC)c(OC)c3)C2=O)cc1OC	8	11*	7	-50	-1
CN(Cc1ccccc1)C(=O)C(C(=O)c1ccc(F)cc1)n1cc(Cl)ccc1=O (stereo not given)	-41	1	x	x	-1
CCCn1c(CNc2ccccc2O)nc2ccccc21	-327	0	4	45*	-1
Cc1ccc([N+](=O)[O-])cc1NC(=O)C(Sc1ccccc1)c1ccccc1 (stereo not given)	-80	9.1*	-1	-53	3
Cc1ccc2nc(Nc3ccccc3)c(/C=N/O)c(=O)n2c1	56	1	27*	-23	-4
